Data: ChEMBL document CHEMBL5252513, “Identification of a Benzoisoxazoloazepine Inhibitor (CPI-0610) of the Bromodomain and Extra-Terminal (BET) Family as a Candidate for Human Clinical Trials” (J Med Chem, 2016)
Activity calls are given as the source filed them. The calls are words filed in the database; no cut-off is given here.

Assays:
[1] = Unbound AUC in rat at 5 mg/kg,po; assay type: ADME, organism-based; conditions: in vivo
[2] = Toxicity against BALB/c mouse plasma xenografted with human MV4-11 cells assessed as body weight loss at 60 mg/kg,po QD for 28 days; assay type: organism-based; conditions: in vivo, 672 h, time 28 day
Outline: (§1)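 Body weight change (%) followed in MV-4-11 AML mouse xenograft during 28 days of oral single-agent dosing (30 mg/kg once or twice daily, 60 mg/kg once daily), vehicle PO BID as control.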

[3] = Oral bioavailability in dog at 2.5 mg/kg; assay type: ADME, organism-based, Canis lupus familiaris; conditions: in vivo
[4] = Toxicity in rat assessed as mild to moderate hyperglycemia at 2 to 20 mg/kg,po QD consecutive for 14 days followed by 2 weeks recovery period; assay type: organism-based; conditions: in vivo, 336 h, dose 2-20 mg/kg, time 14 day
Outline: (§2)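 Oral suspension given once daily for 14 consecutive days (rat 2, 6, 20 mg/kg; dog 2, 4, 6 mg/kg) in dose range-finding and GLP repeat-dose studies, GLP arms with an added 2-week recovery period; histopathology and clinical pathology findings recorded.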

[5] = Protein binding in mouse plasma; assay type: ADME, cell-free; conditions: read-out: PPB (converted)
[6] = Half life in human patient with progression lymphoma at 300 mg,po QD consecutively for 14 days; assay type: ADME; conditions: in vivo, time 14 day
[7] = Toxicity against BALB/c mouse plasma xenografted with human MV4-11 cells assessed as body weight loss at 30 mg/kg,po QD for 28 days; assay type: organism-based; conditions: in vivo, 672 h, time 28 day; outline: as §1
[8] = Total clearance in rat at 1 mg/kg,iv; assay type: ADME, organism-based; conditions: in vivo
[9] = Volume of distribution at steady state in dog at 0.5 mg/kg,iv; assay type: ADME, organism-based, Canis lupus familiaris; conditions: in vivo, read-out: Vdss
[10] = Unbound clearance in rat at 1 mg/kg,iv; assay type: ADME, organism-based; conditions: in vivo
MV4-11 = test: In vivo inhibition of BRD4 in human MV4-11 cells xenografted in BALB/c mouse assessed as reduction in cellular MYC mRNA expression level in plasma at 15 mg/kg,sc BID and measured at 4 hrs by PCR anlaysis; assay type: functional, organism-based
Outline: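 Pharmacodynamic study in MV-4-11 AML mouse xenograft. Dosing was 15 mg/kg subcutaneous twice daily. At 4, 8 and 12 h after the second dose, MYC mRNA was measured against vehicle, and compound levels were measured in plasma and tumor. Free plasma concentration was estimated alongside total levels.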

[11] = Toxicity in dog assessed as hypocellularity of bone marrow with associated anemia and thrombocytopenia at 2 to 6 mg/kg,po QD consecutive for 14 days followed by 2 weeks recovery period; assay type: organism-based, Canis lupus familiaris; conditions: in vivo, 336 h, dose 2-6 mg/kg, time 14 day; outline: as §2
[12] = Cmax in mouse at 30 mg/kg,po; assay type: ADME, organism-based; design: dose 30 mg/kg, route po; conditions: in vivo
[13] = Tmax in mouse at 10 mg/kg,sc; assay type: ADME, organism-based; conditions: in vivo
[14] = Toxicity in dog assessed as GI mucosal ulceration at 2 to 6 mg/kg,po QD consecutive for 14 days followed by 2 weeks recovery period; assay type: organism-based, Canis lupus familiaris; conditions: in vivo, 336 h, dose 2-6 mg/kg, time 14 day; outline: as §2
[15] = Protein binding in human plasma; assay type: ADME, cell-free; conditions: read-out: PPB (converted)
[16] = Total clearance in dog at 0.5 mg/kg,iv; assay type: ADME, organism-based, Canis lupus familiaris; conditions: in vivo
[17] = target: T1, Bromodomain-containing protein 9 (Homo sapiens, UniProt Q9H8M2); test: Displacement of biotinylated JQ1 from BRD9 bromodomain (unknown origin) incubated for 20 mins by AlphaLISA assay
T1 sequence (Q9H8M2 whole entry): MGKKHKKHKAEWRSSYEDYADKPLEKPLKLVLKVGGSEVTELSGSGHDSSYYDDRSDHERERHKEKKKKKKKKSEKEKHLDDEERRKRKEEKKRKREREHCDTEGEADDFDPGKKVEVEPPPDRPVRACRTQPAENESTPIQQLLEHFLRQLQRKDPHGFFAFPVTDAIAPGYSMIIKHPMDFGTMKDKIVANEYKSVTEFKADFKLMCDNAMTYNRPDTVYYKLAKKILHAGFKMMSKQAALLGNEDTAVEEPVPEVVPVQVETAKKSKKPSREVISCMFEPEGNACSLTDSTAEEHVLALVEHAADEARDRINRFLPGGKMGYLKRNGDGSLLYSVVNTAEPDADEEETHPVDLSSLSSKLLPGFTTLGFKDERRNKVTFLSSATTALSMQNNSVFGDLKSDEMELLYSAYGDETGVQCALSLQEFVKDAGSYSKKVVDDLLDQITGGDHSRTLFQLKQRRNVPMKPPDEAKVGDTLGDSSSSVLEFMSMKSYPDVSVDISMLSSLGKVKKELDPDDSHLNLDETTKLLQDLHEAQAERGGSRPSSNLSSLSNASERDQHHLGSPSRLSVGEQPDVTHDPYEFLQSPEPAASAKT

Cytochrome P450 = test: Inhibition of CYP450 (unknown origin) at 10 uM; assay type: ADME, protein assay; conditions: human
Outline: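 Cytochrome P450 activity tested with compound at 10 µM against a number of common isoforms; time-dependent inhibition also assessed.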

[18] = Unbound AUC in dog at 2.5 mg/kg,po; assay type: ADME, organism-based, Canis lupus familiaris; conditions: in vivo
[19] = Toxicity in dog assessed as to mild to moderate hyperglycemia at 2 to 6 mg/kg,po QD consecutive for 14 days followed by 2 weeks recovery period; assay type: organism-based, Canis lupus familiaris; conditions: in vivo, 336 h, dose 2-6 mg/kg, time 14 day; outline: as §2
[20] = Toxicity in rat assessed as lymphoid depletion at 2 to 20 mg/kg,po QD consecutive for 14 days followed by 2 weeks recovery period; assay type: organism-based; conditions: in vivo, 336 h, dose 2-20 mg/kg, time 14 day; outline: as §2

fAUC [1]: 0.64 µM·h | bioavailability [3]: 45% | fraction unbound [5]: 0.03 | half-life [6]: 23 h | clearance [8]: 20 mL/min/kg | Vd [9]: 1.2 L/kg | CL free [10]: 283 mL/min/kg | Cmax [12]: 24 µM | Tmax [13]: 1.3 h | fraction unbound [15]: 0.05 | clearance [16]: 1.83 mL/min/kg | IC50 [17]: > 80 µM | inhibition (INH) (Cytochrome P450): Not Active | fAUC [18]: 1.1 µM·h
Compound: Cc1noc2c1-c1ccccc1C(c1ccc(Cl)cc1)=N[C@H]2CC(N)=O [PELABRESIB]
Activity [2]: Non-Toxic | Activity [4]: Toxic | Activity [7]: Non-Toxic | inhibition (MV4-11): Active | Activity [11]: Toxic | Activity [14]: Toxic | Activity [19]: Toxic | Activity [20]: Toxic
